Laboratory results as given in ChEMBL document CHEMBL1122111, “Allergenic alpha-methylene-gamma-butyrolactones. Stereospecific syntheses of (+)- and (-)-gamma-methyl-alpha-methylene-gamma-butyrolactones. A study of the specificity of (+) and (-) enantiomers in inducing allergic contact dermatitis” (1982).
Several values for one entry are separate records, joined by “and”; a condition that tells them apart may be missing. Identical values can stand only once.

Experiments:
Assay type in all cases: functional
Cavia porcellus [1] = species: Cavia porcellus; experiment: Tested for effect on guinea pigs sensitized with (R)5-Methyl-3- methylene-dihydro-furan-2-one and number of animals showing erythema covering the part of the test area
Summary of the method: (§1)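 Female albino Hartley guinea pigs (250–300 g) received three 0.1-mL intradermal nuchal injections on alternate days of a 1:1 FCA/saline emulsion with 5% (+)-enantiomer. After 2 weeks rest, 0.25 mL of 1% or 2% methylene chloride solution was deposited on a 2-cm2 circle and read every 24 h. Erythema/swelling was scored 0–3; av = summed intensities divided by animal number.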

Cavia porcellus [2] = species: Cavia porcellus; experiment: Tested for effect on guinea pigs sensitized with (R)5-Methyl-3- methylene-dihydro-furan-2-one and number of animals showing erythema covering the whole test area; summary of the method: as §1
Cavia porcellus [3] = species: Cavia porcellus; experiment: Tested for effect on guinea pigs sensitized with (R)5-Methyl-3 -methylene-dihydro-furan-2-one and number of animals showing erythema covering the whole test area; summary of the method: as §1
Cavia porcellus [4] = species: Cavia porcellus; experiment: Tested for effect on guinea pigs sensitized with (S)5-Methyl-3- methylene-dihydro-furan-2-one; Number of sensitive animals out of 8 tested
Summary of the method: (§2)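 Sensitization: female albino Hartley guinea pigs (250–300 g) were given three alternate-day 0.1-mL intradermal nuchal injections of 1:1 FCA/saline emulsion containing 5% (−)-enantiomer. Challenge after 2 weeks rest used 0.25 mL of 1% or 2% methylene chloride solution on a 2-cm2 area, read every 24 h. The scale was 0 (none) to 3 (erythema/swelling beyond area); av = summed scores/animals.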

Cavia porcellus [5] = species: Cavia porcellus; experiment: Tested for effect on guinea pigs sensitized with (S)5-Methyl-3 -methylene-dihydro-furan-2-one and number of animals showing erythema covering the whole test area; summary of the method: as §2
Cavia porcellus [6] = species: Cavia porcellus; experiment: Tested for effect on guinea pigs sensitized with (R)5-Methyl-3- methylene-dihydro-furan-2-one and av is calculated by adding the test intensity and divided by the number of animals; summary of the method: as §1
Cavia porcellus [7] = species: Cavia porcellus; experiment: Tested for effect on guinea pigs sensitized with (S)5-Methyl-3- methylene-dihydro-furan-2-one and av is calculated by adding the test intensity and divided by the number of animals; summary of the method: as §2
Cavia porcellus [8] = species: Cavia porcellus; experiment: Tested for effect on guinea pigs sensitized with (R)5-Methyl-3- methylene-dihydro-furan-2-one; Number of sensitive animals out of 8 tested; summary of the method: as §1
Cavia porcellus [9] = species: Cavia porcellus; experiment: Tested for effect on guinea pigs sensitized with (S)5-Methyl-3- methylene-dihydro-furan-2-one and number of animals showing no reaction; summary of the method: as §2
Cavia porcellus [10] = species: Cavia porcellus; experiment: Tested for effect on guinea pigs sensitized with (+/-)-5-Methyl-3- methylene-dihydro-furan-2-one and av is calculated by adding the test intensity and divided by the number of animals
Summary of the method: (§3)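 Female albino Hartley guinea pigs (250–300 g), sensitized by three intradermal nuchal injections of 0.1 mL on alternate days. The emulsion was 1:1 FCA/saline with 10% racemate (5% of each antipode). After 2 weeks rest, 0.25 mL of 1% or 2% methylene chloride solution was applied to a 2-cm2 area. Reactions were scored 0–3 every 24 h; av = summed scores/animals.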

Cavia porcellus [11] = species: Cavia porcellus; experiment: Tested for effect on guinea pigs sensitized with (R)5-Methyl-3 -methylene-dihydro-furan-2-one and number of animals showing erythema covering the part of the test area; summary of the method: as §1
Cavia porcellus [12] = species: Cavia porcellus; experiment: Tested for effect on guinea pigs sensitized with (S)5-Methyl-3- methylene-dihydro-furan-2-one and number of animals showing erythema covering the whole test area; summary of the method: as §2
Cavia porcellus [13] = species: Cavia porcellus; experiment: Tested for effect on guinea pigs sensitized with (+/-)-5-Methyl-3- methylene-dihydro-furan-2-one; Number of sensitive animals; summary of the method: as §3
Cavia porcellus [14] = species: Cavia porcellus; experiment: Tested for effect on guinea pigs sensitized with (+/-)-5-Methyl-3- methylene-dihydro-furan-2-one and number of animals showing erythema covering the part of the test area; summary of the method: as §3
Cavia porcellus [15] = species: Cavia porcellus; experiment: Tested for effect on guinea pigs sensitized with (+/-)-5-Methyl-3- methylene-dihydro-furan-2-one and number of animals showing erythema and swelling of the test area; summary of the method: as §3
Cavia porcellus [16] = species: Cavia porcellus; experiment: Tested for effect on guinea pigs sensitized with (+/-)-5-Methyl-3- methylene-dihydro-furan-2-one and number of animals showing erythema covering the whole test area; summary of the method: as §3
Cavia porcellus [17] = species: Cavia porcellus; experiment: Tested for effect on guinea pigs sensitized with (+/-)-5-Methyl-3- methylene-dihydro-furan-2-one and number of animals showing no reaction; summary of the method: as §3
Cavia porcellus [18] = species: Cavia porcellus; experiment: Tested for effect on guinea pigs sensitized with (R)-5-Methyl-3-methylene-dihydro-furan-2-one; Number of sensitive animals out of 8 tested; summary of the method: as §1
Cavia porcellus [19] = species: Cavia porcellus; experiment: Tested for effect on guinea pigs sensitized with (+/-)-5-Methyl-3- methylene-dihydro-furan-2-one; Number of sensitive animals out of 8 tested; summary of the method: as §3

SMILES: C=C1CC(C)OC1=O (centres undefined)
- Skin tests intensity (Cavia porcellus [1]): 1
- Skin tests intensity (Cavia porcellus [2]): 5
- Skin tests intensity (Cavia porcellus [3]): 2
- No. of sensitive animals (Cavia porcellus [4]): 8
- Skin tests intensity (Cavia porcellus [5]): 1
- av (Cavia porcellus [6]): 1.8 and 0.7
- av (Cavia porcellus [7]): 1.9 and 0.9
- No. of sensitive animals (Cavia porcellus [8]): 6
- Skin tests intensity (Cavia porcellus [9]): 0
- av (Cavia porcellus [10]): 1.8 and 1.5
- Skin tests intensity (Cavia porcellus [11]): 0
- Skin tests intensity (Cavia porcellus [12]): 7
- No. of sensitive animals (Cavia porcellus [13]): 8
- Skin tests intensity (Cavia porcellus [14]): 0
- Skin tests intensity (Cavia porcellus [15]): 6 and 4
- Skin tests intensity (Cavia porcellus [16]): 2 and 4
- Skin tests intensity (Cavia porcellus [17]): 0
- No. of sensitive animals (Cavia porcellus [18]): 8
- No. of sensitive animals (Cavia porcellus [19]): 8
